Assay results taken from ChEMBL document CHEMBL4184148 (Bioorg Med Chem Lett, 2017).

Columns and labels:
[1] = target: RAC-alpha serine/threonine-protein kinase (Homo sapiens) (UniProt P31749); experiment: Binding affinity to wild-type human partial length AKT1 expressed in Escherichia coli BL21 at 1 uM by Kinomescan method relative to control
Procedure, shortened: (§1)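 Kinome-wide competition binding panel run by an outside provider, with each compound tested at a single concentration. Activity is read against the kinase panel.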

[2] = target: NUAK family SNF1-like kinase 1 (Homo sapiens) (UniProt O60285); experiment: Binding affinity to wild-type human partial length ARK5 (E25 to I332 residues) expressed in Escherichia coli BL21 at 1 uM by Kinomescan method relative to control; procedure, shortened: as §1
[3] = target: Mitogen-activated protein kinase kinase kinase 14 (Homo sapiens) (UniProt Q99558); experiment: Binding affinity to wild-type human partial length NIK (L318 to P947 residues) expressed in HEK293 cells at 1 uM by Kinomescan method relative to control; type: cell-based
[4] = target: Myosin light chain kinase 2, skeletal/cardiac muscle (Homo sapiens) (UniProt Q9H1R3); experiment: Binding affinity to wild-type human partial length MYLK2 (D258 to K570 residues) expressed in Escherichia coli BL21 at 1 uM by Kinomescan method relative to control
[5] = target: Phosphatidylinositol 4-phosphate 3-kinase C2 domain-containing subunit beta (Homo sapiens) (UniProt O00750); experiment: Binding affinity to wild-type human partial length PIK3C2B (M1 to L1634 residues) expressed in HEK293 cells at 1 uM by Kinomescan method relative to control; type: cell-based
[6] = target: Ephrin type-A receptor 1 (Homo sapiens) (UniProt P21709); experiment: Binding affinity to wild-type human partial length EPHA1 (V588 to I913 residues) expressed in Escherichia coli BL21 at 1 uM by Kinomescan method relative to control
[7] = target: Eukaryotic translation initiation factor 2-alpha kinase 1 (Homo sapiens) (UniProt Q9BQI3); experiment: Binding affinity to wild-type human partial length EIF2AK1 (Q147 to E603 residues) expressed in HEK293 cells at 1 uM by Kinomescan method relative to control; type: cell-based
[8] = target: Ephrin type-A receptor 2 (Homo sapiens) (UniProt P29317); experiment: Binding affinity to wild-type human partial length EPHA2 (T593 to V891 residues) expressed in Escherichia coli BL21 at 1 uM by Kinomescan method relative to control
[9] = target: Interleukin-1 receptor-associated kinase 4 (Homo sapiens) (UniProt Q9NWZ3); experiment: Binding affinity to wild-type human partial length IRAK4 (M1 to S460 residues) expressed in HEK293 cells at 1 uM by Kinomescan method relative to control; type: cell-based
[10] = target: BMP-2-inducible protein kinase (Homo sapiens) (UniProt Q9NSY1); experiment: Binding affinity to wild-type human partial length BIKE (S34 to N329 residues) expressed in Escherichia coli BL21 at 1 uM by Kinomescan method relative to control
[11] = tested on: Receptor-type tyrosine-protein kinase FLT3 (Homo sapiens), P36888 [D835H]; experiment: Binding affinity to human partial length FLT3 D835H mutant (V592 to Y969 residues) expressed in Escherichia coli BL21 at 1 uM by Kinomescan method relative to control
[12] = tested on: Leucine-rich repeat serine/threonine-protein kinase 2 (Homo sapiens), Q5S007 [G2019S]; experiment: Binding affinity to human partial length LRRK2 G2019S mutant (H970 to E2527 residues) expressed in HEK293 cells at 1 uM by Kinomescan method relative to control; type: cell-based
[13] = target: Serine/threonine-protein kinase PRP4 homolog (Homo sapiens) (UniProt Q13523); experiment: Binding affinity to wild-type human partial length PRP4 (D657 to I1007 residues) expressed in Escherichia coli BL21 at 1 uM by Kinomescan method relative to control
[14] = tested on: Proto-oncogene tyrosine-protein kinase receptor Ret (Homo sapiens), P07949 [V804M]; experiment: Binding affinity to human partial length RET V804M mutant (E713 to D1014 residues) expressed in Escherichia coli BL21 at 1 uM by Kinomescan method relative to control
[15] = tested on: Mast/stem cell growth factor receptor Kit (Homo sapiens), P10721 [V559D]; experiment: Binding affinity to human partial length KIT V559D mutant (Y545 to D952 residues) expressed in Escherichia coli BL21 at 1 uM by Kinomescan method relative to control
[16] = target: Mitogen-activated protein kinase kinase kinase 4 (Homo sapiens) (UniProt Q9Y6R4); experiment: Binding affinity to wild-type human partial length MAP3K4 (G1319 to E1608 residues) expressed in Escherichia coli BL21 at 1 uM by Kinomescan method relative to control
[17] = target: Protein-tyrosine kinase 6 (Homo sapiens) (UniProt Q13882); experiment: Binding affinity to wild-type human partial length BRK (L166 to T451 residues) expressed in Escherichia coli BL21 at 1 uM by Kinomescan method relative to control
[18] = target: Protein-tyrosine kinase 2-beta (Homo sapiens) (UniProt Q14289); experiment: Binding affinity to wild-type human full length PYK2 (M1 to E967 residues) expressed in Escherichia coli BL21 at 1 uM by Kinomescan method relative to control; procedure, shortened: as §1
[19] = target: MAP/microtubule affinity-regulating kinase 4 (Homo sapiens) (UniProt Q96L34); experiment: Binding affinity to wild-type human partial length MARK4 (K29 to G340 residues) expressed in Escherichia coli BL21 at 1 uM by Kinomescan method relative to control
[20] = target: Interleukin-1 receptor-associated kinase 3 (Homo sapiens) (UniProt Q9Y616); experiment: Binding affinity to wild-type human partial length IRAK3 (V147 to E596 residues) expressed in Escherichia coli BL21 at 1 uM by Kinomescan method relative to control
[21] = target: Cyclin-dependent kinase 16 (Homo sapiens) (UniProt Q00536); experiment: Binding affinity to wild-type human partial length PCTK1 (G160 to A474 residues) expressed in HEK293 cells at 1 uM by Kinomescan method relative to control; type: cell-based
[22] = target: Serine/threonine-protein kinase 32B (Homo sapiens) (UniProt Q9NY57); experiment: Binding affinity to wild-type human full length YANK2 (M1 to S414 residues) expressed in Escherichia coli BL21 at 1 uM by Kinomescan method relative to control; procedure, shortened: as §1
[23] = target: Phosphatidylinositol 4-phosphate 5-kinase type-1 alpha (Homo sapiens) (UniProt Q99755); experiment: Binding affinity to wild-type human full length PIP5K1A (M1 to H562 residues) expressed in Escherichia coli BL21 at 1 uM by Kinomescan method relative to control; procedure, shortened: as §1
[24] = target: Phosphatidylinositol 4-kinase beta (Homo sapiens) (UniProt Q9UBF8); experiment: Binding affinity to wild-type human full length PIK4CB (M1 to M828 residues) expressed in HEK293 cells at 1 uM by Kinomescan method relative to control; type: cell-based; procedure, shortened: as §1
[25] = target: Interferon-induced, double-stranded RNA-activated protein kinase (Homo sapiens) (UniProt P19525); experiment: Binding affinity to wild-type human partial length PRKR (F247 to C551 residues) expressed in Escherichia coli BL21 at 1 uM by Kinomescan method relative to control

Sequence of Mitogen-activated protein kinase kinase kinase 14 (Homo sapiens) (Q99558 whole entry, looked up, the tested form may be a part): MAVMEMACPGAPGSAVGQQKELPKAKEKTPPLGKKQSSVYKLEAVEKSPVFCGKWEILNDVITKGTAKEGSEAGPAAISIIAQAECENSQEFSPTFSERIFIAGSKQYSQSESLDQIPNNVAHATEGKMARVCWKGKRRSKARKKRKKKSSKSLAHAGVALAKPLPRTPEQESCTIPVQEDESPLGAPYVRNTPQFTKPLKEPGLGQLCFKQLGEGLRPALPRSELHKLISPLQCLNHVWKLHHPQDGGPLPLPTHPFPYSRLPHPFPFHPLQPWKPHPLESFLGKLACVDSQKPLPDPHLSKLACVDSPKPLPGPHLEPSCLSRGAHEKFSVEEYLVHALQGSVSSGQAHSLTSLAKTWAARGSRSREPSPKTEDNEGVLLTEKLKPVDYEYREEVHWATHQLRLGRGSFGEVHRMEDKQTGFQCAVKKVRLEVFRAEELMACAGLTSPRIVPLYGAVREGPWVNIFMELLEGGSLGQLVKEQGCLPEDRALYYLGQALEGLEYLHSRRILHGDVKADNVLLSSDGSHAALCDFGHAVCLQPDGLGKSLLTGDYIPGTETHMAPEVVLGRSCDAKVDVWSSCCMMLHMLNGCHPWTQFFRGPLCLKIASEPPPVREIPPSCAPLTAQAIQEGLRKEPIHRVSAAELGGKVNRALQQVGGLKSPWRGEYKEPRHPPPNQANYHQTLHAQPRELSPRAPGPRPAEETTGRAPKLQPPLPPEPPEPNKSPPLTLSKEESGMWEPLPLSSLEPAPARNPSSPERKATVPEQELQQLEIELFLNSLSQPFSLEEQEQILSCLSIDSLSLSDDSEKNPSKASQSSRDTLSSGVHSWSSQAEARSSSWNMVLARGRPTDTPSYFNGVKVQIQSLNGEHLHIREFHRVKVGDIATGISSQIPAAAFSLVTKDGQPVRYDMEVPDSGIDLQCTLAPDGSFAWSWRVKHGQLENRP
Sequence of RAC-alpha serine/threonine-protein kinase (Homo sapiens) (P31749 whole entry): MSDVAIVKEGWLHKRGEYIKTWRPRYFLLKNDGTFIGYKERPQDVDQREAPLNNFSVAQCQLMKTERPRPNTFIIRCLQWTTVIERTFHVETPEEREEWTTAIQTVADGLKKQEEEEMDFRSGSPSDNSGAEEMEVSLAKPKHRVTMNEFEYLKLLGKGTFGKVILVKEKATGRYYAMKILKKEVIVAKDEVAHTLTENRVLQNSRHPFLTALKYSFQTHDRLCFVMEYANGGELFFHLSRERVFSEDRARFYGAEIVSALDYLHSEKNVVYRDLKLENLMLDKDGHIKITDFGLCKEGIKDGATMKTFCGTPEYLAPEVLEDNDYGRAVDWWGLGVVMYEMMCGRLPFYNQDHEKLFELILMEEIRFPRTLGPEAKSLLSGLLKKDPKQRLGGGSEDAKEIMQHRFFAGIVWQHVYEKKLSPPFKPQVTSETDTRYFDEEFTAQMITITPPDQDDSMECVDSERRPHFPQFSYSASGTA
Sequence of MAP/microtubule affinity-regulating kinase 4 (Homo sapiens) (Q96L34 whole entry, the tested form may be a part): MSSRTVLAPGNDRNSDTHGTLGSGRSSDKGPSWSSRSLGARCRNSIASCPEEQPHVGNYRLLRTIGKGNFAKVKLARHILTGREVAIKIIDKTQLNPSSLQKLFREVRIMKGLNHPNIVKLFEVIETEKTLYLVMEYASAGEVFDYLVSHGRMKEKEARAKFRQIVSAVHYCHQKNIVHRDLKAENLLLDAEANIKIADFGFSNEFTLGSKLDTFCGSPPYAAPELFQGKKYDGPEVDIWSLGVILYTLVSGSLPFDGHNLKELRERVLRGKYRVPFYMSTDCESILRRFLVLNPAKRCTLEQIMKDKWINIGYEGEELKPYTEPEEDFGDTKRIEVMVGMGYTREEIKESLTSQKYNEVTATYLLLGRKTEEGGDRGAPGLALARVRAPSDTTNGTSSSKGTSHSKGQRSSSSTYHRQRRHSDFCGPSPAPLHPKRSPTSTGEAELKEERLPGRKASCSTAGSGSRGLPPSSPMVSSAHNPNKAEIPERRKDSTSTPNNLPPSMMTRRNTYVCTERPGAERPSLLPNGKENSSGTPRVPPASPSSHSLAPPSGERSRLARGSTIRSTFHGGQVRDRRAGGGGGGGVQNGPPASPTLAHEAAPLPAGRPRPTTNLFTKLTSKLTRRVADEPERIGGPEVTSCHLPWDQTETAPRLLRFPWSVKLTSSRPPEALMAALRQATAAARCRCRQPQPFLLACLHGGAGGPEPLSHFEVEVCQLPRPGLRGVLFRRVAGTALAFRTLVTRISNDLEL
Sequence of Myosin light chain kinase 2, skeletal/cardiac muscle (Homo sapiens) (Q9H1R3 whole entry, the tested form may be a part): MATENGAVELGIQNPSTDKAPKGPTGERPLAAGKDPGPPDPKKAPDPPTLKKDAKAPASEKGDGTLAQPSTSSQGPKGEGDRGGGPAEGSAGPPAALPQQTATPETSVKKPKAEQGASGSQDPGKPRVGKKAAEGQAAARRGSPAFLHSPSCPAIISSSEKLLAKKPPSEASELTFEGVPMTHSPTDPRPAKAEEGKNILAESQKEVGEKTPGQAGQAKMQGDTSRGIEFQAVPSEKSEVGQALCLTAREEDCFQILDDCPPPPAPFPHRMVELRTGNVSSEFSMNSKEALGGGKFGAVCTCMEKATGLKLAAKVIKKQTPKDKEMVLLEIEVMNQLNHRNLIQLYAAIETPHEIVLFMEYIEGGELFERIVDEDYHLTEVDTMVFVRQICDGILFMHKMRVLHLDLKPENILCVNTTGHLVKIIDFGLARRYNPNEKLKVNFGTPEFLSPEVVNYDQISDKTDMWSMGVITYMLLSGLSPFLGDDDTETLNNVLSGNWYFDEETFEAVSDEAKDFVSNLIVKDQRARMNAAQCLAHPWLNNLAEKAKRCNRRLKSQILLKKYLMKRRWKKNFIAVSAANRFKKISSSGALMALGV
Sequence of Ephrin type-A receptor 1 (Homo sapiens) (P21709 whole entry, the tested form may be a part): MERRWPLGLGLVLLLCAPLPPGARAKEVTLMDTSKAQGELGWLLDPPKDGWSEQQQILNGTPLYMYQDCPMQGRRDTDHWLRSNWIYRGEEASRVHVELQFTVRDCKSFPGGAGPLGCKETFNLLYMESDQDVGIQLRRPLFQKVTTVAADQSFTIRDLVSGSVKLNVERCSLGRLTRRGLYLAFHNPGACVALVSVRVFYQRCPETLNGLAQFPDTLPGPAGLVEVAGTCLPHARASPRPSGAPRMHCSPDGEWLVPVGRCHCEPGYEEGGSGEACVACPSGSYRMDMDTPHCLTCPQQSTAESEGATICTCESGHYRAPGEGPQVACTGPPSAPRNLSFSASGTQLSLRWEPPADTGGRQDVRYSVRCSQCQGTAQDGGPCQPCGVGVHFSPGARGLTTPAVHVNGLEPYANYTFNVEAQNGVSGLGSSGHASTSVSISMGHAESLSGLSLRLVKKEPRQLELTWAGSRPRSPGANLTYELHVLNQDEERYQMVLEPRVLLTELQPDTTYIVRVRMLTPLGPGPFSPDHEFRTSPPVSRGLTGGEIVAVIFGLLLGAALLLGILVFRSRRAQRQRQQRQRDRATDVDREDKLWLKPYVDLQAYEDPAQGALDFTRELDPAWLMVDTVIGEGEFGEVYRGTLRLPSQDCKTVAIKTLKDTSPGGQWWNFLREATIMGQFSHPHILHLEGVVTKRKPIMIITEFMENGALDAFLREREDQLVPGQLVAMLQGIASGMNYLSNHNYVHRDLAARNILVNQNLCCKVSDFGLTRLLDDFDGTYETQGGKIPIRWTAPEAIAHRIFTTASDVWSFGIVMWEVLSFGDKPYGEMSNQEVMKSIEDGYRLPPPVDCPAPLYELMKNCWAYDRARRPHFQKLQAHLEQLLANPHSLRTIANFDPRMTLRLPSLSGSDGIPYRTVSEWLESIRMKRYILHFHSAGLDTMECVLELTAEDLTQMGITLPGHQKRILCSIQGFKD
Sequence of Serine/threonine-protein kinase PRP4 homolog (Homo sapiens) (Q13523 whole entry, the tested form may be a part): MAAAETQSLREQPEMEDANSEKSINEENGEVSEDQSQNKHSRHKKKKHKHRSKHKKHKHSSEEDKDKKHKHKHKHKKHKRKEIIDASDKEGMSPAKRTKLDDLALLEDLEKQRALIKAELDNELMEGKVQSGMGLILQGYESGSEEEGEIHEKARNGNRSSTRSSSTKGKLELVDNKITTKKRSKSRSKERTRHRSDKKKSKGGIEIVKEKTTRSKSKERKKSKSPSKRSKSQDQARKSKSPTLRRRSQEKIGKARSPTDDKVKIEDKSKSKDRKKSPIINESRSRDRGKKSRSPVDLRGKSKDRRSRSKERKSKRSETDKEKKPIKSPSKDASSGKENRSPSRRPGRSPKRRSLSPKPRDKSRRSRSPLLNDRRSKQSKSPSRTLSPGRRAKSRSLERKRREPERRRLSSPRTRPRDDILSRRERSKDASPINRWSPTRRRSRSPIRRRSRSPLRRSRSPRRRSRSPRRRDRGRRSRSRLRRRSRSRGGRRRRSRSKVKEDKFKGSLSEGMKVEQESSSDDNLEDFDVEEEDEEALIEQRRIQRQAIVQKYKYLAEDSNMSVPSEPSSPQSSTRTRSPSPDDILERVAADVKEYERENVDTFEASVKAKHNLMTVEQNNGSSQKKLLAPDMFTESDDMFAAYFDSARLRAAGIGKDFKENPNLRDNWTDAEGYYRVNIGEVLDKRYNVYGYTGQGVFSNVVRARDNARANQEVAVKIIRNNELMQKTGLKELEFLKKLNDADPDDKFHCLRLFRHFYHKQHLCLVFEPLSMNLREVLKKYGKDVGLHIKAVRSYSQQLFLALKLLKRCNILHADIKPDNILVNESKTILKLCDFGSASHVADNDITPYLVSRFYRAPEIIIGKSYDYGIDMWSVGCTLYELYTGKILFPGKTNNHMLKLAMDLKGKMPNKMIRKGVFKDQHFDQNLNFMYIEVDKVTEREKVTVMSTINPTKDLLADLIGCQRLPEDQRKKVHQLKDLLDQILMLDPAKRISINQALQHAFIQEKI

SMILES | Activity [1] [%] | Activity [2] [%] | Activity [3] [%] | Activity [4] [%] | Activity [5] [%] | Activity [6] [%] | Activity [7] [%] | Activity [8] [%] | Activity [9] [%] | Activity [10] [%] | Activity [11] [%] | Activity [12] [%] | Activity [13] [%] | Activity [14] [%] | Activity [15] [%] | Activity [16] [%] | Activity [17] [%] | Activity [18] [%] | Activity [19] [%] | Activity [20] [%] | further results
CCC(=O)Nc1ccc(C(=O)Nc2ccc(Nc3ncc4c(n3)N(C)c3ccc(C)cc3C(=O)N4C)cc2)cc1 | 99 | 85 | 100 | 56 | 79 | 100 | 93 | 96 | 79 | 93 | 87 | 100 | 100 | 70 | 94 | 100 | 100 | 95 | 85 | 89 | Activity [21]: 74%; Activity [22]: 100%; Activity [23]: 100%; Activity [24]: 88%; Activity [25]: 100%
C=CC(=O)Nc1ccc(C(=O)Nc2ccc(Nc3ncc4c(n3)N(C)c3ccc(C)cc3C(=O)N4C)cc2)cc1 | 100 | 84 | 99 | 87 | 98 | 97 | 100 | 93 | 95 | 85 | 92 | 99 | 99 | 68 | 97 | 100 | 99 | 97 | 52 | 98 | Activity [21]: 100%; Activity [22]: 100%; Activity [23]: 100%; Activity [24]: 80%; Activity [25]: 90%
